Laboratory results as given in ChEMBL document CHEMBL1765036, “Small-molecule ligands of methyl-lysine binding proteins” (J Med Chem, 2011).
pIC50: −log10 of the molar value.

Columns and labels:
[1] = target: MBT domain-containing protein 1 (Homo sapiens, UniProt Q05BQ5); test: Binding affinity to MBTD1 by chemiluminescent assay
How it was run: (§1)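 AlphaScreen bead-based chemiluminescent proximity assay measuring antagonism of methylated histone peptide binding to the MBT/methyl-lysine reader domain. The peptide is H3K9Me1, the same one used as FAM-labelled probe (H3 residues 1-15, monomethyl K9) in the FP assay. A separate counterscreen was run for compound interference with the assay signal.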

[2] = target: T1, Lethal(3)malignant brain tumor-like protein 4 (Homo sapiens, UniProt Q8NA19); test: Binding affinity to L3MBTL4 by chemiluminescent assay; how it was run: as §1
T1 sequence (Q8NA19 whole entry): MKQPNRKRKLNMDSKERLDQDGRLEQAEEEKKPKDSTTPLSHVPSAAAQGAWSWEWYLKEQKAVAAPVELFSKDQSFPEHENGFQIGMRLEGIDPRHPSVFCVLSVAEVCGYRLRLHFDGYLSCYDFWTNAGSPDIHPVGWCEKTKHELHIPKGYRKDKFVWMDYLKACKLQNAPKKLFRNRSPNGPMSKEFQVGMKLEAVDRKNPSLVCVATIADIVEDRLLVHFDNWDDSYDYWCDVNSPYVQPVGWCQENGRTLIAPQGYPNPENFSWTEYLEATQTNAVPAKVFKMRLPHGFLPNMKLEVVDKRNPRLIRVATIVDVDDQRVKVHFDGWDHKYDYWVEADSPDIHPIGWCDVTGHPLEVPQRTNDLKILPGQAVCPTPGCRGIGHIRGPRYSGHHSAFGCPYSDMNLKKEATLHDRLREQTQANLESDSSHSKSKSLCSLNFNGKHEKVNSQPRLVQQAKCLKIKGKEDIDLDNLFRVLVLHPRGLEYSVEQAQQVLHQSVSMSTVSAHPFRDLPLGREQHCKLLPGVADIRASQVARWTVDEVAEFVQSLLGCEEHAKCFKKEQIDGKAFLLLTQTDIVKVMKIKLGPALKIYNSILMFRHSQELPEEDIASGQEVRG

[3] = target: T2, Lethal(3)malignant brain tumor-like protein 3 (Homo sapiens, UniProt Q96JM7); test: Binding affinity to L3MBTL3 by chemiluminescent assay; how it was run: as §1
T2 sequence (Q96JM7 whole entry): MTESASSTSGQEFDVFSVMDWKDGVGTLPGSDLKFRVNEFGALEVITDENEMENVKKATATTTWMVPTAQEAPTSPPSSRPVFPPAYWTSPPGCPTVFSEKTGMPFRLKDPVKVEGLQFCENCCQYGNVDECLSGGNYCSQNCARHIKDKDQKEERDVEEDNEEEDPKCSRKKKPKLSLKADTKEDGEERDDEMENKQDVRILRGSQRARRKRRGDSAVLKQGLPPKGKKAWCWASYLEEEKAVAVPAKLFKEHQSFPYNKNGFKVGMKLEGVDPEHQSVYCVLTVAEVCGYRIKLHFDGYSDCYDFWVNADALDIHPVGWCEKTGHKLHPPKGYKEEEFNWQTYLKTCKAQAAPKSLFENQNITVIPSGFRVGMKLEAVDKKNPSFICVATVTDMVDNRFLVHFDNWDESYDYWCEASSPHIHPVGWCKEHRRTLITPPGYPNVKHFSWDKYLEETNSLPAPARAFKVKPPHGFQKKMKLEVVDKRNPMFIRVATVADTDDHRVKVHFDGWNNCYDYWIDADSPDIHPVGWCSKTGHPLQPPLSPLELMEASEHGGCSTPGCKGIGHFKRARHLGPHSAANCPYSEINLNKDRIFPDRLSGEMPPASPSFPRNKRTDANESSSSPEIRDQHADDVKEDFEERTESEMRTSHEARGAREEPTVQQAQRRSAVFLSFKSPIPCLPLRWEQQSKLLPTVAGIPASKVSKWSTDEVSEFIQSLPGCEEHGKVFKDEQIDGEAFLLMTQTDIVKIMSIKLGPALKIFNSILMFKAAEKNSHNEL

PHD finger protein 13 = PHD finger protein 13 (Homo sapiens, UniProt Q86YI8); test: Binding affinity to PHF13 by chemiluminescent assay; how it was run: as §1
Sequence of PHD finger protein 13 (Q86YI8 whole entry, the tested form may be a part): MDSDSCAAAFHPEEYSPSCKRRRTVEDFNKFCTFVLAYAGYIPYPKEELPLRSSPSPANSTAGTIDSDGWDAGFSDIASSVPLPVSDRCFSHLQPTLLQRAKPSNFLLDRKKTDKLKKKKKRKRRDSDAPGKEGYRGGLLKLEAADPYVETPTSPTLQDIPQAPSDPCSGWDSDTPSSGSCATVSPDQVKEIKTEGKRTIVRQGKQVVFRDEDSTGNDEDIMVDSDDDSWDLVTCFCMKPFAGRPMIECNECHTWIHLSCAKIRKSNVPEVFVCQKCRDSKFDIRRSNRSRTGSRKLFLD

[4] = target: T3, Scm-like with four MBT domains protein 1 (Homo sapiens, UniProt Q9UHJ3); test: Binding affinity to human SFMBT by chemiluminescent assay; how it was run: as §1
T3 sequence (Q9UHJ3 whole entry): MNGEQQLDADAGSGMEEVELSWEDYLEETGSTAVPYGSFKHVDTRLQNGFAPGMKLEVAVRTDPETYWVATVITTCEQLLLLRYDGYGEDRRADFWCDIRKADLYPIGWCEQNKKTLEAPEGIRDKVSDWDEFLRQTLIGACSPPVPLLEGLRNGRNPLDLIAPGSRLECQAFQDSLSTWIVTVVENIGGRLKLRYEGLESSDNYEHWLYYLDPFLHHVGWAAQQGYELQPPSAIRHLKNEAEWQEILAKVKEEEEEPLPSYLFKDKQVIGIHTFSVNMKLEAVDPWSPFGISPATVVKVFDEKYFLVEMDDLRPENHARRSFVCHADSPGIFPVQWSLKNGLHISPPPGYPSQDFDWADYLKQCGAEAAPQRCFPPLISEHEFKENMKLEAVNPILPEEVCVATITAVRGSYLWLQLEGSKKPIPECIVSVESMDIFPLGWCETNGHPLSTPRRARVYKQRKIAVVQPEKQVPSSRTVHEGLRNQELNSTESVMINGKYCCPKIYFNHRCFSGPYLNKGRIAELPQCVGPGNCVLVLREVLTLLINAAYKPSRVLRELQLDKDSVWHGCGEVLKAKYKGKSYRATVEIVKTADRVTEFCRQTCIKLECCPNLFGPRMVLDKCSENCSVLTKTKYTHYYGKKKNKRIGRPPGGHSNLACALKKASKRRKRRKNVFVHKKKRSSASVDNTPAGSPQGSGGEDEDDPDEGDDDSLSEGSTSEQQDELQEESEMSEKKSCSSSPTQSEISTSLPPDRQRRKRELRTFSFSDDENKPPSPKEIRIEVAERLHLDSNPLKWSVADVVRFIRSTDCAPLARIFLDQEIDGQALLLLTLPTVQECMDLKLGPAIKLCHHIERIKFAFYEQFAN

[5] = target: T4, Chromobox protein homolog 7 (Homo sapiens, UniProt O95931); test: Binding affinity to CBX7 by chemiluminescent assay; how it was run: as §1
T4 sequence (O95931 whole entry): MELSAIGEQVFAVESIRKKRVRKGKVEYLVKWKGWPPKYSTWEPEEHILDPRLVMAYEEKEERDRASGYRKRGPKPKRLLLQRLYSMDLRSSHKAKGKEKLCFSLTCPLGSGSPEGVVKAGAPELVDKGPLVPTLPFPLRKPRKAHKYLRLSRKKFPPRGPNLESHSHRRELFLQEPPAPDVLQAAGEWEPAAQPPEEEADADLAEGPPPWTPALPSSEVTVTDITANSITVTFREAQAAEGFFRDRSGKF

Sequence of MBT domain-containing protein 1 (Q05BQ5 whole entry, the tested form may be a part): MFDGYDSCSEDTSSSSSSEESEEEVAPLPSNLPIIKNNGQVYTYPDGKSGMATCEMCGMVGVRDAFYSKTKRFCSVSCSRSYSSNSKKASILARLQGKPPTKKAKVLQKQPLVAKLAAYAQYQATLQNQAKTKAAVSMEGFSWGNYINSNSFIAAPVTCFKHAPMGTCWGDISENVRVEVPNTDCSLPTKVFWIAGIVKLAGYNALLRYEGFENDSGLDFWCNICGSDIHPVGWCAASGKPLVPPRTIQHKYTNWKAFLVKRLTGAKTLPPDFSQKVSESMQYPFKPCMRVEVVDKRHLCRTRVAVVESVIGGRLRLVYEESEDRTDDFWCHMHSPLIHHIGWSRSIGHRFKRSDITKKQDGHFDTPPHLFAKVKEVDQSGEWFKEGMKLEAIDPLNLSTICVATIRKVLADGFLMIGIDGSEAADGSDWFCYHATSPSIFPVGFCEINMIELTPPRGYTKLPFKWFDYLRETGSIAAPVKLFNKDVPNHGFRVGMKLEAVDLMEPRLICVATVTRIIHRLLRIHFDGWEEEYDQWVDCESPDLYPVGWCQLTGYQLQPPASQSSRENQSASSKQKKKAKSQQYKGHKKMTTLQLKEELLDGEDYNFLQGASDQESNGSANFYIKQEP

Compound	IC50 [1]	pIC50 ([2]; read-out: IC50)	pIC50 [3]	IC50 (PHD finger protein 13)	IC50 [4]	IC50 [5]	IC50 [2]	pIC50 (PHD finger protein 13; read-out: IC50)
O=C(c1cncc(Br)c1)N1CCC(N2CCCC2)CC1	Not Active	4.16	4.46	Not Active	Not Active	Not Active		
O=C(NCCCCCN1CCCC1)c1cncc(Br)c1	Not Active		4.55		Not Active	Not Active	Not Active	4.32
